Experimental data from the RNAGym collection of RNA variant scans (doi:10.1126/science.aae0568).
Variants at the floor of the assay were thinned out.

B1: tRNA (parent)
chain: GUUCCGUUGGCGUAAUGGUAACGCGUCUCCCUCCUAAGGAGAAGACUGCGGGUUCGAGUCCCGUACGGAACG

Variants of: B1
Test: yeast fitness relative to wild type (ratio to wild type); higher = fitter; tRNA-Arg(CCU), competitive growth, 37 C, YPD
Summary of the method: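 Gene amplicons from the start population and from each of six end populations were read by 100-nucleotide paired-end sequencing. Those end populations came from pooled Saccharomyces cerevisiae strains carrying tRNA-Arg(CCU) gene variants at the native locus, competed in YPD at 37°C for 24 hours. Fitness relative to wild type was worked out from changes in genotype frequencies. Genotypes needed ≥ 100 starting reads, and estimates < 0.5 were set to 0.5.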

Variant	yeast fitness
C4G A43U G51C	≤ 0.5
C4A U8C A15C C31U G48C A65C	0.608
C4G A37U C49A G52A C55U G56A	0.688
C4A U13G A45U U47A U59C	≤ 0.5
C4G C11U A42U G58A A69U	≤ 0.5
C4A U26C A65C	≤ 0.5
C4G C11A C66G	≤ 0.5
C4G C11G C55U U59C C61A	≤ 0.5
C4G A14C G48A C49U	≤ 0.5
C4A U28C A42G A65U A69C	≤ 0.5
C4G C5G G56A A69C	≤ 0.5
C4G A69U A70C	0.771
C4A U16C G17A	0.567
C4G A20U A57U	≤ 0.5
C4A U8G A14U A70U	≤ 0.5
C4G A14G U26C A36G A37C	≤ 0.5
C4G C5U U19A C55G U64A	≤ 0.5
C4A U47G	0.686
C4A U47A	0.857
C4G C11G C29A A40G	≤ 0.5
C4A U7G G12C C29A C30U C34U C61U C66A	≤ 0.5
C4G A20G G39A A45C	≤ 0.5
C4G A21G G67C	0.631
C4G A57G	0.728

Variant	yeast fitness
C4G A57U	0.757
C4G A21U C66G	≤ 0.5
C4G C5G G9A C49A	0.739
C4G A21G G50A	0.718
C4G A15G G23A C34G G67U	≤ 0.5
C4A U53A G67U	≤ 0.5
C4G A14U C24G C31G C61G	≤ 0.5
C4A U8A G17C C31U	0.558
C4A U35C G48C C55U G56A C62U	≤ 0.5
C4A U19C U35C	0.685
C4G A21G U28A A69U	≤ 0.5
C4G C5A U8C A21C C31A A42G	≤ 0.5
C4G A36C	0.745
C4G A36U	0.663
C4G C5G C11U G56A C61A	≤ 0.5
C4G A20U G50A G58C C66U	≤ 0.5
C4G C5U G25C G68A	≤ 0.5
C4G A15C U28C C55G A57U	≤ 0.5
C4A U32C G68C	0.867
C4G A21G A45U C49U U64A	0.556
C4A U7C A36G G41A C49A G67U	≤ 0.5
C4A U8A C24U C55U G68C	≤ 0.5
C4A U53C U64A	≤ 0.5
C4G A15C G50C U54C	≤ 0.5

Variant	yeast fitness
C4G C11U A14G C46G C55G C61G	≤ 0.5
C4G C5U A42G G67A	≤ 0.5
C4A U53C G68C	0.553
C4G C11U U19C U28G A45C U53A G63C	≤ 0.5
C4A U19G U35C	≤ 0.5
C4G C5U U8A G12A G48A A69C	≤ 0.5
C4G C5G U13C U28G	≤ 0.5
C4G C11A U32A U35A C49U U59G G67U	≤ 0.5
C4A U19G C31G A45C C46G	0.555
C4G A20G C27G C29G C55A A57U A69U	0.629
C4G A36U U53A G68A A69G	≤ 0.5
C4G A14C	0.568
C4G A14G	0.78
C4G A14U	0.78
C4A U32C C33U C49G	≤ 0.5
C4A U8C U19A C27U G38C C55U	≤ 0.5
C4G A15C C29G G48A	≤ 0.5
C4G A20U A57U C62U	≤ 0.5
C4G C11G A65C	0.576
C4G C11A C30G C60A	≤ 0.5
C4A U16G C22U G23U A42C G50C C66U	≤ 0.5
C4G A69U	0.775
C4G A14C A42G	≤ 0.5
C4A U7C U26G A65C	0.59

Variant	yeast fitness
C4G A40U A42C C61G	≤ 0.5
C4G C5G A14U C49G A57U G63A G67A	0.631
C4G A14C C30U A40U C49U	0.504
C4G C5G	0.697
C4G C11G C22U C46G	≤ 0.5
C4G C11G C22U C46U	≤ 0.5
C4G C5U U26A C34A	≤ 0.5
C4G A20G A43G	0.502
C4G C11U U47A	≤ 0.5
C4A U32C C46G	0.599
C4A U13A	0.595
C4A U13G	0.619
C4A U59A	0.664
C4A U59C	0.944
C4G A20C U26G C33U G44C U59A G67A	≤ 0.5
C4G C11G C31U G41C U54G	0.707
C4A U35C U64G	≤ 0.5
C4G A15C C46A G67A	≤ 0.5
C4A U47A G48C	0.559
C4G C11U A14U C30G	≤ 0.5
C4G A20U C61G	≤ 0.5
C4G A42U G68C	≤ 0.5
C4G A36U C62G	0.54
C4G C5G U26G A45C G67A	0.664

Variant	yeast fitness
C4G C5G A43G	0.556
C4A U16C G17A C62A	≤ 0.5
C4G A40U A45U U47C	≤ 0.5
C4A U13A G18A G52A C55G	≤ 0.5
C4A U35C C66A	≤ 0.5
C4A U64C	0.923
C4A U64G	0.641
C4A U47C A70C	0.749
C4A U13A A21G G58C G68A	0.607
C4G A40C C49G C55G A69U	≤ 0.5
C4G C5U G68A	0.602
C4G A14C C30U A40U G52C G67A	≤ 0.5
C4G C11G U47A C49U	≤ 0.5
C4G A14G A69U	0.52
C4G A14G A69C	0.508
C4G C11U A36U G52C	≤ 0.5
C4G A20U C60G C62G	0.584
C4G A20G A70C	0.758
C4G C5A C11U G18C C46G	≤ 0.5
C4G A57U U59G	≤ 0.5
C4G A45G C62A	0.554
C4A U32C G58C	0.588
C4G C11G U26A C60G	≤ 0.5
C4A U16G	0.651

Variant	yeast fitness
C4G C11G A21U A36U G58C	≤ 0.5
C4G A45C A69U	0.789
C4G A15U U54G C55U	0.51
C4G C11A U28G U47G C49G U53G C55G	≤ 0.5
C4A U32C A40U	0.517
C4G A20C C30A C31G C34A A37G C49A A57C G63A	≤ 0.5
C4G C11G U26A U54A C60U	≤ 0.5
C4G C5A C11U C27G A65U G68U	≤ 0.5
C4G A15U A21G G56A	0.626
C4G A40U A45U G67A	≤ 0.5
C4G A14U C46U C60U A65C	≤ 0.5
C4G A15U G56C U59A	≤ 0.5
C4G A14C G50C C62G	≤ 0.5
C4G A21G A43C C46A A57C C62G C66U	≤ 0.5
C4A U19A A69C	0.602
C4A U16C G17A A40C A43U U47A C60A	≤ 0.5
C4G A14U C31U A40G	≤ 0.5
C4G A36U C60G	0.655
C4G A21G C24G C34U U53C C55G C62A	≤ 0.5
C4A U47A C61U	0.545
C4G A40U A42C C66U	0.52
C4A U16C G17A C31U U54A	≤ 0.5
C4G A21U C49U G56C	≤ 0.5
C4G C5G C30U C31U A37G G50C A57U	≤ 0.5

Variant	yeast fitness
C4A U19A G44A U53C A70U	≤ 0.5
C4G A43G G51C	≤ 0.5
C4G A21C C22U C61U	≤ 0.5
C4G A40U C66U	0.571
C4A U32C A43C	0.57
C4A U35A A37U	≤ 0.5
C4A U28A C30A C49G A70C	≤ 0.5
C4G A21G A36U U59A	0.502
C4G A14C C22U U47C	≤ 0.5
C4G C5A C27U G68A	≤ 0.5
C4G A15U C29A G48A A65U	0.53
C4G A14C U47C	≤ 0.5
C4A U13G A45U U47A	0.616
C4A U13C U32G	0.571
C4G A36G U59C	0.667
C4G C5U G44C G63A G67U	≤ 0.5
C4A U8C G58A	≤ 0.5
C4G A14C G25C U54A C66G	≤ 0.5
C4G A40U C46U G67U	0.602
C4G C11U A14G C55G G68C	≤ 0.5
C4G C5U C31G A43U	≤ 0.5
C4G A14U C60A	0.553
C4G C5G C11A G38A C49U	≤ 0.5
